The list is not random: actives were taken first. Their share in the collection is about 1.3%.
LANA DNA inh: inhibitors of KSHV LANA C-terminal domain DNA binding. 0.078% of 340,000 active. inhibition, % at 9 µM. MBP-C-LANA/FAM-LBS DNA binding, fluorescence polarization. AID 504423;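 active = highest replicate inhibition at or above 60% at 9 µM, even if other replicates fall short; inactive = all replicates below 60% inhibition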;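 also: 0% = neutral control wells and 100% = 4 µM acridine orange control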
Keap1-Nrf2 PPI: disrupts human Keap1 binding to Nrf2 peptide; 0.15% of 340,000 active; Q14145; Keap1 Kelch-Nrf2 peptide fluorescence polarization, 1536-well; inhibition, % at 9.4 µM; in the data active = inhibition above about 12%;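 also: human Keap1 Kelch domain with fluorescein labeled Nrf2 9mer peptide probe; 0% = neutral control wells and 100% = peptide positive control; higher means more block of Keap1 binding to Nrf2 peptide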
Target sequence (Q14145 whole entry, looked up, the tested form may be a part): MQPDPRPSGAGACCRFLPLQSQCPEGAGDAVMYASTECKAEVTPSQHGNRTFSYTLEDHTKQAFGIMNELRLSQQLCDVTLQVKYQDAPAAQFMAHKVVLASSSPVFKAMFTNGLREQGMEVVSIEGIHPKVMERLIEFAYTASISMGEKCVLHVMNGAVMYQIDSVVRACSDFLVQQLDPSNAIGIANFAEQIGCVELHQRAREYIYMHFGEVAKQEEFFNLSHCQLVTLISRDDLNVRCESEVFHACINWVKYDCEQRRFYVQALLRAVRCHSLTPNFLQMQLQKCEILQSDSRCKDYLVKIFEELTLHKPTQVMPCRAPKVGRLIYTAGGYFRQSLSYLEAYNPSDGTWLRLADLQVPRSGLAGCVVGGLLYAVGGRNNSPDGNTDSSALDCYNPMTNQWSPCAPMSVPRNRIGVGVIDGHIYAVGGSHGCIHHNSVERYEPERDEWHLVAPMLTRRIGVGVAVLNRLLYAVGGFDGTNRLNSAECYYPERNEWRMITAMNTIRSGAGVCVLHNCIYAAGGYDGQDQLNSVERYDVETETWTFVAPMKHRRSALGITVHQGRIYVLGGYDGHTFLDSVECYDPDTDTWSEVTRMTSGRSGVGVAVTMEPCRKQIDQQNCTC
RTF Ca sens act: increases calcium sensitivity of human cardiac regulated thin filaments | P19429+P45379 | IANBD-labeled TnC RTF fluorescence at EC20 calcium; 0% EC20 calcium, 100% full calcium | activation, % at 7.2 µM | 0.24% of 340,000 active | AID 493008;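 active = activation above the mean over all tested compounds plus 3 SD, cut at about 30% in these data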;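 also: rise in fluorescence read as greater calcium sensitivity of cardiac thin filaments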
CAL PDZ FP-1: inhibitors of human CAL PDZ peptide binding; purified CAL PDZ, TMR-peptide fluorescence polarization, 1 h; inhibition, % at 20 µM; 0.02% of 330,000 active; AID 504414;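 active = highest replicate inhibition of at least 40%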;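 also: plate controls were DMSO neutral control wells for no effect and unlabeled competitor peptide control wells for full effect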
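Material: tagged CAL PDZ protein CerCALP, purified; buffer or medium: sodium phosphate/NaCl buffer pH 7.4 with TCEP, IgG, Thesit; also added: fluorescent TMR peptide probe; schedule: 1 h incubation at room temperature before polarization reading; technique: fluorescence polarization from S- and P-plane intensities, G-factor corrected; control set: unlabelled peptide and DMSO controls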
Cardiac RTF inh: cardiac RTF calcium desensitization | IANBD-labeled cardiac RTF, Ca2+ fluorescence | P19429+P45379 | inhibition, % at 7.15 µM | 0.12% of 340,000 active;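 active = inhibition above the mean inhibition of all tested compounds plus 3 SD, cut at about 17% in these data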;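 also: assay run at fixed EC70 calcium of 1.6 mM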
CAL PDZ FP-2: inhibitors of human CAL PDZ peptide binding; Q9HD26; purified CAL PDZ, TMR-peptide fluorescence polarization, 1 h; inhibition, % at 24.9 µM; 0.92% of 300,000 active;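 active = mean inhibition of at least 30% with at least half of replicates also reaching 30%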;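 also: 0% = DMSO neutral control and 100% = excess unlabeled competitor peptide PRC23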
* hit, by the source's call; i = inactive; / = no result shown.

SMILES	LANA DNA inh	Keap1-Nrf2 PPI	RTF Ca sens act	CAL PDZ FP-1	Cardiac RTF inh	CAL PDZ FP-2
CCN(CC)CC(=O)Nn1c(C)nc2c(ncn2-c2ccccc2)c1=O	-0.4	-1.6	4.4	-0.3	-9.8	51.4*
Cc1nnc(SCC(=O)c2ccc(S(=O)(=O)N3CCOCC3)cc2)n1-c1ccccc1	-1.2	0.6	0.4	0.8	-3.2	73.2*
CN(Cc1nc2ccccc2[nH]1)C(=O)C1CCC(=O)N(C2CCCC2)C1 (centres undefined)	0.5	1.3	3.5	-0.8	-1.0	14.2
C/C(=C\C(=O)O)C12CC3CC(CC(C3)C1)C2	0.2	-3.8	9.1	/	5.5	30.9*
COc1ccc(-c2[nH]ncc2CNC(C)CCn2cccn2)cc1F (centres undefined)	-1.3	-0.8	-0.1	-0.2	7.9	51.0*
Cc1ccccc1SCC(=O)NCC(c1ccc(F)cc1)N1CCOCC1 (centres undefined)	1.5	-3.1	0.4	-0.6	-1.1	53.4*
CC(OC(=O)c1cnc(Cl)c(Cl)c1)C(=O)NCc1ccccc1 (centres undefined)	-0.5	-0.8	-1.9	-0.9	-4.6	-18.6
CC(C1CC1)N(Cc1ccccc1)C(=S)Nc1ccccc1Cl (centres undefined)	0.2	4.9	1.4	-0.5	1.5	88.0*
CC(C)c1ccc(/C=C2\SC(=S)N(CCC(=O)N3CCCCC3CCO)C2=O)cc1 (centres undefined)	-0.9	-4.2	-0.9	-0.4	2.3	-6.5
Cc1onc(-c2c(Cl)cccc2Cl)c1C(O)c1ccccc1 (centres undefined)	2.0	-1.9	10.1	/	-9.4	45.7*
CCCc1cc(=O)oc2cc(C)cc(OCC(=O)NCc3cccnc3)c12	-0.9	0.8	1.2	-1.6	-4.7	40.9*
O=C(/C=C/c1ccco1)Nc1ccc2c(c1)OCO2	1.2	-3.3	0.8	/	-21.2	60.0*
CN1/C(=C\C(=O)Nc2ccc(Cl)cc2)C(C)(C)c2ccccc21	1.1	0.3	-6.7	-1.0	-12.1	-1.7
COC(=O)C(NC(=O)c1ccco1)(Nc1nc(C2CC2)cs1)C(F)(F)F (centres undefined)	1.4	3.2	-2.0	-2.4	-10.7	37.0*
COc1cc(NC(=O)COC(=O)c2[nH]c(C)c(C(C)=O)c2C)cc(OC)c1	0.5	0.2	-2.7	-3.6	0.4	-6.5
S=C1NC2(CCCCCC2)N=C1c1ccccc1	1.0	4.1	0.1	-0.7	10.8	5.7
O=C(COC(=O)c1ccc(S(=O)(=O)N2CCCCCC2)cc1)NCc1ccc(Cl)cc1	16.2	2.3	4.7	-2.9	-11.0	-4.1
O=C(COC(=O)c1ccc([N+](=O)[O-])s1)c1ccc[nH]1	-2.3	-4.0	-3.8	-0.4	5.8	-2.4
C[C@@H]1CN([C@H](C)CO)C(=O)c2cc(NS(=O)(=O)c3cn(C)cn3)ccc2O[C@@H]1CN(C)S(C)(=O)=O	-0.1	-5.4	2.4	-1.0	10.3	-0.6
O=C(NCCC1CCCCN1S(=O)(=O)c1ccccc1)C(=O)NCc1ccccn1 (centres undefined)	0.9	-4.8	0.2	-0.3	1.1	9.9
CN1CCCN(C(=O)c2ccc(Cl)cc2)CC1	0.2	1.6	-2.6	0.2	-8.4	-1.6
O=C(Nc1c(F)cc(F)cc1Br)c1cc(-c2ccccc2)on1	0.4	-7.5	-2.3	-1.1	-4.2	80.4*
CC(=O)Nc1ccc(S(=O)(=O)NCCC(=O)NNC(=O)c2ccncc2)cc1	0.5	-4.7	5.0	-0.7	-6.6	-3.6
CN(C)c1ccc2c(c1)OC(N)=C(C#N)C2c1cccc(F)c1 (centres undefined)	-0.1	-28.5	72.8*	/	-121.0	4.2
CS(=O)(=O)N(CC(=O)N1CCc2ccccc2C1)Cc1ccc(F)cc1	2.5	-1.8	-1.9	-0.6	-0.9	-0.2
SMILES	LANA DNA inh	Keap1-Nrf2 PPI	RTF Ca sens act	CAL PDZ FP-1	Cardiac RTF inh	CAL PDZ FP-2
COc1cccc(NC(=O)CN(C)CC(=O)NCc2ccc(F)cc2)c1	-2.2	-4.3	-4.1	-1.2	1.1	/
CC(C)N(C(=O)COC(=O)c1cccc(N(C)C)c1)c1ccccc1	-0.8	1.3	-5.0	-0.4	-11.7	49.1*
CCCN1CC=C2C(C#N)=C(N)C(C#N)(C#N)C(c3cccc(OC)c3OC)C2C1 (centres undefined)	27.9	3.0	52.5*	-1.3	-56.8	-1.1
O=C(c1ccco1)N1CCCC(Nc2ccc3c(c2)OCCO3)C1 (centres undefined)	1.2	4.3	-4.0	-2.0	-6.8	-4.1
CC(NC(=O)Nc1ccc(F)cc1F)c1ccc2c(c1)OCO2 (centres undefined)	-0.2	-5.1	3.6	-2.2	-9.2	-1.2
COc1ccc(C(=O)OC2C(OC)OCC(O)C2O)cc1 (centres undefined)	-2.2	2.4	1.7	19.0	-0.5	44.3*
Cc1ccccc1N1CCN(C2CCCN(C(=O)c3csc(C(C)C)n3)C2)CC1 (centres undefined)	-2.6	-5.0	2.7	-1.1	-9.5	54.5*
CN1C/C(=C/c2ccccc2[N+](=O)[O-])C(=O)/C(=C\c2ccccc2[N+](=O)[O-])C1	0.9	-3.5	-1.6	-0.7	-8.6	-1.2
O=C(Nc1cccnc1)c1cc(-c2ccccc2)on1	-0.4	1.8	3.4	/	-8.7	122.3*
C[C@H]1NC(=O)[C@@]2(C)[C@H](c3ccccc3)[C@H]3COc4ccccc4[C@@H]3N2C1=O	1.6	-4.5	-2.8	-0.6	-13.7	-5.6
CC1CCCCC12NC(=O)N(CC(=O)Nc1ccc(OC(F)F)cc1)C2=O (centres undefined)	2.0	-1.9	6.2	-0.1	-8.1	-3.0
COC(=O)c1ccc(COc2ncnc3ccccc23)o1	0.4	-2.9	-1.0	-1.5	-9.3	/
CN1CCN(C(=O)/C(=C/c2cn(S(=O)(=O)N(C)C)c3ccccc23)NC(=O)c2ccccc2F)CC1	-0.2	-3.3	-1.7	-2.0	-1.8	53.7*
CC(NC(=O)COC(=O)CCC(=O)c1ccc(F)cc1)c1ccccc1 (centres undefined)	-1.2	-2.4	-3.0	-0.2	-4.6	-0.8
CCOC(=O)c1c(-c2ccccc2)csc1NC(=O)/C(C#N)=C\c1ccc(O)c(OC)c1	-1.1	-7.2	39.8*	0.7	-63.6	-1.3
Cc1ccccc1CNC(=O)c1ccc2ccccc2n1	-1.0	-1.0	-1.9	-1.4	-10.4	76.2*
Cc1nn(Cc2ccccc2Cl)c(C)c1C(=O)N(C)CC(=O)Nc1cccc(F)c1	0.3	-0.5	-4.0	-0.2	3.6	/
CCCN1C(=O)/C(=C/c2c(N3CCNC(=O)C3CC(=O)OCC)nc3c(C)cccn3c2=O)SC1=S (centres undefined)	-9.8	-131.8	129.9*	0.0	-301.7	/
O=C(CNc1ccccc1)N/N=C/c1c(O)ccc2ccccc12	3.0	-5.5	-1.9	0.4	-0.8	-4.5
COc1cccc(/C=C(/C#N)c2nc3ccccc3[nH]2)c1OC(C)C(=O)O (centres undefined)	-1.8	2.8	34.7*	0.3	-0.7	-3.7
S=C(Nc1cccnc1)NC1CC2CCC1C2 (centres undefined)	0.8	2.6	1.9	-0.4	-10.5	37.8*
O=C1NC2(CCCCCC2)N=C1c1ccc(F)cc1	-0.6	-4.7	-0.5	0.2	-7.1	66.1*

From PubChem
